Reference: ChEMBL document CHEMBL1141374 (J Med Chem, 2007)

What was measured:
Tubulin = test: Inhibition of tubulin polymerization; type: protein-complex assay, Homo sapiens
In short: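 Kit-based assay run per the manufacturer's instructions. Tubulin (>99% pure, 3 mg/mL) in G-PEM buffer, in a prewarmed plate with compound at 0.03–30 μM. OD340 nm read every 60 s at 37 °C for 1 h.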

HCT-116 = test: Cytotoxicity against HCT116 cell line; type: cell-based; settings: Homo sapiens
In short: (§1)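 Log-phase cells were diluted to 20 000–30 000 cells/mL, seeded, and left to attach overnight. They were then exposed to compounds at 10^–5–10^–12 M for 72 h at 37 °C in 5% CO2. Viable cells were measured by MTT, with absorbance read at 595 nm. Each compound ran in triplicate in at least three independent assays. IC50 came from nonlinear regression, and average values were reported.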

HeLa = test: Cytotoxicity against HeLa cell line; type: cell-based; settings: Homo sapiens; in short: as §1
[1] = Cytotoxicity against P-glycoprotein-overexpressing KB-V1 cell line; type: cell-based; settings: Homo sapiens; in short: as §1
[2] = Cytotoxicity against KB-3-1 cell line; type: cell-based; settings: Homo sapiens; in short: as §1
ZR-75-1 = test: Cytotoxicity against ZR-75-1 cell line; type: cell-based; settings: Homo sapiens; in short: as §1

Structure (SMILES)	IC50 (Tubulin) [nM]	IC50 (HCT-116) [nM]	IC50 (HeLa) [nM]	IC50 [1] [nM]	IC50 [2] [nM]	IC50 (ZR-75-1) [nM]
COc1cc(-c2nncn2-c2ccc3c(c2)CCN3C)cc(OC)c1OC	> 10000	3290	4100			
COc1cc(-n2cnnc2-c2ccc3c(ccn3C)c2)cc(OC)c1OC	5600	24.3	18	32.1	15	
COc1cc2c(c(OC)c1OC)-c1ccc(OC)c(=O)cc1[C@@H](NC(C)=O)CC2 [COLCHICINE]		2.75	1.84	620	3.99	522
COc1ccc(/C=C\c2cc(OC)c(OC)c(OC)c2)cc1O [COMBRETASTATIN A4]		0.35	0.3	0.64	0.78	0.24
CC(=O)O[C@H]1C(=O)[C@@]2(C)[C@H]([C@H](OC(=O)c3ccccc3)[C@]3(O)C[C@H](OC(=O)[C@H](O)[C@@H](NC(=O)c4ccccc4)c4ccccc4)C(C)=C1C3(C)C)[C@]1(OC(C)=O)CO[C@@H]1C[C@@H]2O [PACLITAXEL]				> 10000	23.3	308
